According to ChEMBL document CHEMBL5247680, “Design, Synthesis, and Biological Activity of Thioguanine-Modified Pleuromutilin Derivatives” (ACS Med Chem Lett, 2023):
Values after ≈ are worked out from the molar mass of the structure shown. Active and inactive are the calls of the source. No cut-off for these calls is given here.

Assays:
[1] = tested on: Staphylococcus epidermidis; test: Antibacterial activity against Methicillin-resistant Staphylococcus epidermidis ATCC 51625 assessed as bacterial growth inhibition incubated for 20 to 24 hrs by microbroth serial dilution assay; type: functional; settings: time 20-24 hrs
Staphylococcus aureus [2] = test: Selectivity ratio of MBC for antibacterial activity against Methicillin-resistant Staphylococcus aureus ATCC 33591 to MIC for antibacterial activity against Methicillin-resistant Staphylococcus aureus ATCC 33591; type: functional
Staphylococcus aureus [3] = test: Selectivity ratio of MBC for antibacterial activity against Staphylococcus aureus to MIC for antibacterial activity against Staphylococcus aureus; type: functional
[4] = tested on: Staphylococcus epidermidis; test: Selectivity ratio of MBC for antibacterial activity against Methicillin-resistant Staphylococcus epidermidis ATCC 51625 to MIC for antibacterial activity against Methicillin-resistant Staphylococcus epidermidis ATCC 51625; type: functional
Staphylococcus aureus [5] = test: Antibacterial activity against Staphylococcus aureus ATCC 25923 assessed as bacterial growth inhibition incubated for 20 to 24 hrs by microbroth serial dilution assay; type: functional; settings: time 20-24 hrs
Staphylococcus aureus [6] = test: Antibacterial activity against Methicillin-resistant Staphylococcus aureus ATCC 43300 assessed as bacterial growth inhibition incubated for 20 to 24 hrs by microbroth serial dilution assay; type: functional; settings: time 20-24 hrs
Staphylococcus aureus [7] = test: Antibacterial activity against Methicillin-sensitive Staphylococcus aureus ATCC 29213 assessed as bacterial growth inhibition incubated for 20 to 24 hrs by microbroth serial dilution assay
Staphylococcus aureus [8] = test: Antibacterial activity against Methicillin-resistant Staphylococcus aureus ATCC 33591 assessed as bacterial growth inhibition incubated for 20 to 24 hrs by microbroth serial dilution assay; type: functional; settings: time 20-24 hrs
[9] = tested on: Staphylococcus epidermidis; test: Antibacterial activity against Methicillin-sensitive Staphylococcus epidermidis ATCC 12228 assessed as bacterial growth inhibition incubated for 20 to 24 hrs by microbroth serial dilution assay; type: functional; settings: time 20-24 hrs
[10] = tested on: Staphylococcus epidermidis; test: Selectivity ratio of MBC for antibacterial activity against Methicillin-sensitive Staphylococcus epidermidis […] to MIC for antibacterial activity against Methicillin-sensitive Staphylococcus epidermidis […]; type: functional
Staphylococcus aureus [11] = test: Selectivity ratio of MBC for antibacterial activity against Methicillin-sensitive Staphylococcus aureus ATCC 29213 to MIC for antibacterial activity against Methicillin-sensitive Staphylococcus aureus ATCC 29213
Staphylococcus aureus [12] = test: In vivo Antibacterial activity against Methicillin-resistant Staphylococcus aureus in ICR mouse thigh infection model assessed as reduction in bacterial load at 40 mg/kg, IP by […]; type: functional
Staphylococcus aureus [13] = test: Antibacterial activity against Methicillin-resistant Staphylococcus aureus ATCC 33591 assessed as bacterial bactericidal effect at 1 to 2 times MIC measured upto 24 hrs by time kill assay; type: functional, organism-based
Outline: (§1)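 MRSA ATCC 33591 time-kill curves at 1×, 2× and 4× MIC, with a tiamulin positive control and an untreated growth control. Viable counts were taken as CFU·mL⁻¹ at time points through incubation, including 2, 8 and 12 h.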

Staphylococcus aureus [14] = test: Antibacterial activity against Methicillin-resistant Staphylococcus aureus ATCC 33591 assessed as bacterial growth inhibition at 1 to 2 times MIC measured upto 24 hrs by time kill assay; type: functional, organism-based; outline: as §1
Staphylococcus aureus [15] = test: Antibacterial activity against Methicillin-resistant Staphylococcus aureus ATCC 33591 assessed as bacterial colony inhibition at 1 to 2 times MIC measured upto 24 hrs by time kill assay; type: functional, organism-based; outline: as §1
Staphylococcus aureus [16] = test: Selectivity ratio of MBC for antibacterial activity against Methicillin-resistant Staphylococcus aureus ATCC 43300 to MIC for antibacterial activity against Methicillin-resistant Staphylococcus aureus ATCC 43300; type: functional

What does the source list for `C=C[C@]1(C)C[C@@H](OC(=O)CSc2nc(NC(=O)CN3CCCC3)nc3[nH]cnc23)[C@@]2(C)C3C(=O)CC[C@@]3(CC[C@H]2C)[C@@H](C)[C@@H]1O` (some centres undefined)?
MIC [1]: 1 µg/mL (≈ 1.57 µM); Ratio (Staphylococcus aureus [2]): 4; Ratio (Staphylococcus aureus [3]): >4; Ratio [4]: 4; MIC (Staphylococcus aureus [5]): 2 µg/mL (≈ 3.13 µM); MIC (Staphylococcus aureus [6]): 1 µg/mL (≈ 1.57 µM); MIC (Staphylococcus aureus [7]): 2 µg/mL (≈ 3.13 µM); MIC (Staphylococcus aureus [8]): 2 µg/mL (≈ 3.13 µM); MIC [9]: 2 µg/mL (≈ 3.13 µM); Ratio [10]: >4; Ratio (Staphylococcus aureus [11]): 4

`C=C[C@]1(C)C[C@@H](OC(=O)CSc2nc(N)nc3c2ncn3C(=O)NCc2cccc(OC)c2)[C@@]2(C)C3C(=O)CC[C@@]3(CC[C@H]2C)[C@@H](C)[C@@H]1O` (some centres undefined) was tested. Which MIC [1] did it give?
The MIC was 0.0625 µg/mL (≈ 0.0905 µM).

And the Ratio (Staphylococcus aureus [2])?
The Ratio was 4.

And the Ratio (Staphylococcus aureus [3])?
Its Ratio is greater than 4.

What about the Ratio [4] of the same molecule?
Its Ratio is 2.

And the MIC (Staphylococcus aureus [5])?
Its MIC is 0.125 µg/mL (≈ 0.181 µM).

What about the MIC (Staphylococcus aureus [6]) of the same molecule?
The MIC was 0.125 µg/mL (≈ 0.181 µM).

And the MIC (Staphylococcus aureus [7])?
The MIC was 0.0625 µg/mL (≈ 0.0905 µM).

What about the MIC (Staphylococcus aureus [8]) of the same molecule?
The MIC was 0.125 µg/mL (≈ 0.181 µM).

And the MIC [9]?
Its MIC is 0.0156 µg/mL (≈ 0.0226 µM).

What about the Ratio [10] of the same molecule?
The Ratio was greater than 4.

What about the Ratio (Staphylococcus aureus [11]) of the same molecule?
The Ratio was 4.

Which results are given for `C=C[C@]1(C)C[C@@H](OC(=O)CSCCN(CC)CC)[C@]2(C)[C@H](C)CC[C@]3(CCC(=O)[C@H]32)[C@@H](C)[C@@H]1O` [TIAMULIN]?
MIC [1]: 1 µg/mL (≈ 2.03 µM); Ratio (Staphylococcus aureus [3]): 4; Activity (Staphylococcus aureus [12]): 1 10^7CFU/g; MIC (Staphylococcus aureus [5]): 2 µg/mL (≈ 4.05 µM); Activity (Staphylococcus aureus [13]): inactive; MIC (Staphylococcus aureus [6]): 2 µg/mL (≈ 4.05 µM); MIC (Staphylococcus aureus [7]): 1 µg/mL (≈ 2.03 µM); Activity (Staphylococcus aureus [14]): Active; MIC (Staphylococcus aureus [8]): 1 µg/mL (≈ 2.03 µM); Activity (Staphylococcus aureus [15]): Active; MIC [9]: 0.5 µg/mL (≈ 1.01 µM); Ratio [10]: >4; Ratio (Staphylococcus aureus [11]): >4

`C=C[C@]1(C)C[C@@H](OC(=O)CSc2nc(NC(=O)CN3CCOCC3)nc3[nH]cnc23)[C@@]2(C)C3C(=O)CC[C@@]3(CC[C@H]2C)[C@@H](C)[C@@H]1O` (some centres undefined) was tested. Which MIC [1] did it give?
The MIC was 0.125 µg/mL (≈ 0.191 µM).

What about the Ratio (Staphylococcus aureus [2]) of the same molecule?
Its Ratio is greater than 4.

What about the MIC (Staphylococcus aureus [5]) of the same molecule?
Its MIC is 0.5 µg/mL (≈ 0.764 µM).

And the MIC (Staphylococcus aureus [6])?
The MIC was 1 µg/mL (≈ 1.53 µM).

What about the Ratio (Staphylococcus aureus [16]) of the same molecule?
The Ratio was greater than 4.

And the MIC (Staphylococcus aureus [7])?
Its MIC is 1 µg/mL (≈ 1.53 µM).

What about the MIC (Staphylococcus aureus [8]) of the same molecule?
Its MIC is 1 µg/mL (≈ 1.53 µM).

What about the MIC [9] of the same molecule?
The MIC was 0.0156 µg/mL (≈ 0.0238 µM).

What about the Ratio [10] of the same molecule?
Its Ratio is greater than 4.

And the Ratio (Staphylococcus aureus [11])?
The Ratio was greater than 4.

Which MIC [1] does the source give for `C=C[C@]1(C)C[C@@H](OC(=O)CSc2nc(N)nc3c2ncn3C(=O)Nc2ccc(F)cc2)[C@@]2(C)C3C(=O)CC[C@@]3(CC[C@H]2C)[C@@H](C)[C@@H]1O` (some centres undefined) here?
Its MIC is 0.125 µg/mL (≈ 0.188 µM).

What about the Ratio (Staphylococcus aureus [3]) of the same molecule?
The Ratio was greater than 4.

And the Ratio [4]?
The Ratio was 4.

What about the MIC (Staphylococcus aureus [5]) of the same molecule?
The MIC was 0.125 µg/mL (≈ 0.188 µM).

And the MIC (Staphylococcus aureus [6])?
The MIC was 0.125 µg/mL (≈ 0.188 µM).

And the MIC (Staphylococcus aureus [7])?
The MIC was 0.25 µg/mL (≈ 0.376 µM).

And the MIC (Staphylococcus aureus [8])?
Its MIC is 0.125 µg/mL (≈ 0.188 µM).

What about the MIC [9] of the same molecule?
The MIC was 0.0156 µg/mL (≈ 0.0235 µM).

What about the Ratio [10] of the same molecule?
The Ratio was greater than 4.

What about the Ratio (Staphylococcus aureus [11]) of the same molecule?
Its Ratio is 2.

For `C=C[C@]1(C)C[C@@H](OC(=O)CSc2nc(N)nc3c2ncn3C(=O)OCC)[C@@]2(C)C3C(=O)CC[C@@]3(CC[C@H]2C)[C@@H](C)[C@@H]1O` (some centres undefined), which MIC [1] is on record?
The MIC was 0.25 µg/mL (≈ 0.417 µM).

What about the Ratio (Staphylococcus aureus [3]) of the same molecule?
The Ratio was 4.

What about the MIC (Staphylococcus aureus [5]) of the same molecule?
The MIC was 0.25 µg/mL (≈ 0.417 µM).

And the MIC (Staphylococcus aureus [6])?
The MIC was 0.125 µg/mL (≈ 0.208 µM).

What about the Ratio (Staphylococcus aureus [16]) of the same molecule?
The Ratio was greater than 4.

What about the MIC (Staphylococcus aureus [7]) of the same molecule?
The MIC was 0.125 µg/mL (≈ 0.208 µM).

And the MIC (Staphylococcus aureus [8])?
Its MIC is 0.25 µg/mL (≈ 0.417 µM).

What about the MIC [9] of the same molecule?
Its MIC is less than 0.0078 µg/mL.

And the Ratio [10]?
Its Ratio is greater than 4.

What about the Ratio (Staphylococcus aureus [11]) of the same molecule?
Its Ratio is greater than 4.

What does the source list for `C=C[C@]1(C)C[C@@H](OC(=O)CSc2nc(N)nc3[nH]cnc23)[C@@]2(C)C3C(=O)CC[C@@]3(CC[C@H]2C)[C@@H](C)[C@@H]1O` (some centres undefined)?
MIC [1]: 0.125 µg/mL (≈ 0.237 µM); Ratio (Staphylococcus aureus [2]): 4; Ratio (Staphylococcus aureus [3]): >4; Ratio [4]: 2; MIC (Staphylococcus aureus [5]): 0.25 µg/mL (≈ 0.474 µM); MIC (Staphylococcus aureus [6]): 0.125 µg/mL (≈ 0.237 µM); MIC (Staphylococcus aureus [7]): 0.125 µg/mL (≈ 0.237 µM); MIC (Staphylococcus aureus [8]): 0.125 µg/mL (≈ 0.237 µM); MIC [9]: 0.125 µg/mL (≈ 0.237 µM); Ratio [10]: >4

How did the MIC [1] turn out when `C=C[C@]1(C)C[C@@H](OC(=O)CSC(C)(C)CNC(=O)[C@H](N)C(C)C)[C@]2(C)[C@H](C)CC[C@]3(CCC(=O)[C@H]32)[C@@H](C)[C@@H]1O` [VALNEMULIN] was run?
The MIC was 0.125 µg/mL (≈ 0.221 µM).

And the Ratio (Staphylococcus aureus [3])?
The Ratio was 1.

And the MIC (Staphylococcus aureus [5])?
The MIC was 0.25 µg/mL (≈ 0.443 µM).

What about the MIC (Staphylococcus aureus [6]) of the same molecule?
The MIC was 0.125 µg/mL (≈ 0.221 µM).

What about the Ratio (Staphylococcus aureus [16]) of the same molecule?
The Ratio was 4.

And the MIC (Staphylococcus aureus [7])?
Its MIC is 0.125 µg/mL (≈ 0.221 µM).

And the MIC (Staphylococcus aureus [8])?
Its MIC is 0.25 µg/mL (≈ 0.443 µM).

What about the MIC [9] of the same molecule?
Its MIC is 2 µg/mL (≈ 3.54 µM).

What about the Ratio [10] of the same molecule?
The Ratio was greater than 4.

What about the Ratio (Staphylococcus aureus [11]) of the same molecule?
The Ratio was greater than 4.

For `C=C[C@]1(C)C[C@@H](OC(=O)CSc2nc(N)nc3c2ncn3C(=O)Nc2cccc(C(F)(F)F)c2)[C@@]2(C)C3C(=O)CC[C@@]3(CC[C@H]2C)[C@@H](C)[C@@H]1O` (some centres undefined), which MIC [1] is on record?
The MIC was 0.125 µg/mL (≈ 0.175 µM).

What about the Ratio (Staphylococcus aureus [3]) of the same molecule?
Its Ratio is greater than 4.

What about the Ratio [4] of the same molecule?
The Ratio was 4.

And the MIC (Staphylococcus aureus [5])?
The MIC was 0.25 µg/mL (≈ 0.35 µM).

What about the MIC (Staphylococcus aureus [6]) of the same molecule?
The MIC was 0.25 µg/mL (≈ 0.35 µM).

What about the MIC (Staphylococcus aureus [7]) of the same molecule?
Its MIC is 0.125 µg/mL (≈ 0.175 µM).

And the MIC (Staphylococcus aureus [8])?
Its MIC is 0.25 µg/mL (≈ 0.35 µM).

What about the MIC [9] of the same molecule?
Its MIC is 0.0156 µg/mL (≈ 0.0218 µM).

And the Ratio [10]?
Its Ratio is greater than 4.
